In series [1] the test system is NCI-H1435. The series is described as follows: Antitumor activity against human NCI-H1435 cells expressing CES2 gene xenografted in pentyl PABC-doxazolidine-pretreated athymic nude mouse assessed as inhibition of tumor growth at 2.5 mg/kg, iv administered on day 63 after tumor implantation. The class given is functional, organism-based. On the set-up: dose 2.5 mg/kg. The essentials: (§1)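 Athymic nude females, 4–6 weeks old, given ~2 × 10⁶ H1435 cells s.c. in the left flank on day 0; 10 mice/group. I.v. tail-vein doses (Dox-equivalent mg/kg) in 5% DMSO/95% D5W on days 7, 14 and 21, with all groups retreated on days 56, 63 and 70; vehicle controls. Caliper volume π × short² × long/6. Cube roots analysed with day-7 size as baseline covariate, by period.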
For orientation: A xenograft is tissue or cells of one species grown in another, often human tumour cells in immunodeficient mice.

Series [2] has as its system Mus musculus. In words: Toxicity in athymic nude mouse xenografted with human NCI-H1435 cells expressing CES2 gene assessed as occurrence of fatty liver administered with six iv injection of 2.5 mg/kg by hematoxylin/eosin staining-based microscopy. The class given is organism-based. To be noted: in vivo. Further details: dose 2.5 mg/kg, route intravenous. Put shortly:
(§2)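 Hearts and livers taken from the H1435 nude-mouse study (six i.v. injections) after CO₂/cervical dislocation. Fixed in 10% formalin for 24 h, paraffin-embedded, and cut at 4 µm. Slides deparaffinized in xylene and ethanol, stained with Mayer's hematoxylin for 2 min, blued in 1% ammonium hydroxide, and counterstained with eosin for 30 s. Examined by light microscopy.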

The test system of series [3] is Mus musculus. In words: Toxicity in athymic nude mouse xenografted with human NCI-H1435 cells expressing CES2 gene assessed as appearance of fibrotic damage in heart tissue administered with six iv injection of 2.5 mg/kg by hematoxylin/eosin staining-based microscopy. The class given is organism-based. As to conditions: in vivo. Further details: dose 2.5 mg/kg, route intravenous. Put shortly: as §2

The test system of the next series is HepG2. The series is described as follows: Antitumor activity against human HepG2 cells expressing CES2 gene xenografted in NOD/SCID mouse assessed as inhibition of tumor growth at 4 to 5 mg/kg, iv administered on day 7, 14 and 21 after tumor implantation. The class given is functional, organism-based. Put shortly:
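NOD/SCID females, 4–6 weeks old, each given ~1.5 × 10⁷ N-Hep G2 cells s.c. in the left flank; 10 mice/group. Dosed i.v. by tail vein on days 7, 14 and 21, in mg/kg Dox-equivalent, from DMSO diluted into D5W (5% DMSO/95% D5W), 100 µL/mouse. Vehicle-only controls. The 3 mg/kg group was redosed at 5 mg/kg on days 45 and 52. Tumor volume (π × short diameter² × long diameter/6) measured weekly.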

In series [4] the test system is Mus musculus. In words: Toxicity in athymic nude mouse xenografted with human NCI-H1435 cells expressing CES2 gene assessed as lipid […] in hepatocytes administered with six iv injection of 3 to 4 mg/kg by hematoxylin/eosin staining-based microscopy. The class given is organism-based, Hepatocyte. Further details: dose 3-4 mg/kg, route intravenous. The essentials:
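Female athymic nude mice, 4–6 weeks old, 10 per group. About 2 × 10⁶ H1435 cells were implanted s.c. into the left flank. I.v. tail-vein doses (Dox-equivalent) were given on days 7, 14, 21, 56, 63 and 70 in 5% DMSO/95% D5W. At sacrifice, organs were fixed in 10% formalin for 24 h and paraffin-embedded. Sections were cut at 4 µm and stained with hematoxylin/eosin for microscopy.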

The subject of series [5] is Mus musculus. The series is described as follows: Toxicity in athymic nude mouse xenografted with human NCI-H1435 cells expressing CES2 gene assessed as uniformity in punktate staining pattern of hepatocytes administered with six iv injection of 2.5 mg/kg by hematoxylin/eosin staining-based microscopy. Further details: dose 2.5 mg/kg, route intravenous. The class given is organism-based, Hepatocyte. The essentials:
as §2

For series [6], the system named is Mus musculus. The series is described as follows: Toxicity in athymic nude mouse xenografted with human NCI-H1435 cells expressing CES2 gene assessed as occurrence of diarrhea at 3 to 4 mg/kg, iv administered on day 7, 14 and 21 after tumor implantation. The class given is organism-based. On the set-up: dose 3-4 mg/kg, route intravenous. As to conditions: in vivo.

Series [7] concerns NCI-H1435. The series is described as follows: Antitumor activity against human NCI-H1435 cells expressing CES2 gene xenografted in athymic nude mouse assessed as inhibition of tumor growth at 2.5 mg/kg, iv administered on day 7, 14 and 21 after tumor implantation. The class given is functional, organism-based. On the set-up: dose 2.5 mg/kg. The essentials: as §1
Series [8] concerns Mus musculus. The series is described as follows: Toxicity in athymic nude mouse xenografted with human NCI-H1435 cells expressing CES2 gene assessed as vacuolar degeneration of kidney tissue administered with six iv injection of 2.5 mg/kg by hematoxylin/eosin staining-based microscopy. On the set-up: dose 2.5 mg/kg, route intravenous. The class given is organism-based. To be noted: in vivo. The essentials:
(§3)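 Kidney and ileum taken from the H1435 nude-mouse study (six i.v. injections). Formalin-fixed for 24 h, paraffin-embedded, and cut into 4 µm sections. Sections deparaffinized in xylene, rehydrated through an ethanol series, stained in Harris hematoxylin for 50 s with eosin, then dehydrated and mounted. Morphology assessed by microscopy.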

For series [9], the system named is NCI-H1435. The series is described as follows: Antitumor activity against human NCI-H1435 cells expressing CES2 gene xenografted in pentyl PABC-doxazolidine-pretreated athymic nude mouse assessed as inhibition of tumor growth at 2.5 mg/kg, iv administered on day 70 after tumor implantation. The class given is functional, organism-based. On the set-up: dose 2.5 mg/kg. Put shortly:
as §1

In series [10] the test system is Mus musculus. The series is described as follows: Toxicity in NOD/SCID mouse xenografted with human HepG2 cells expressing CES2 gene assessed as occurrence of diarrhea at 3 mg/kg, iv administered on day 7, 14 and 21 after tumor implantation. The class given is organism-based. On the set-up: dose 3 mg/kg, route intravenous. As to conditions: in vivo.
For series [11], the system named is Mus musculus. In words: Toxicity in athymic nude mouse xenografted with human NCI-H1435 cells expressing CES2 gene assessed as occurrence of cardiomyocyte necrosis administered with six iv injection of 2.5 mg/kg by hematoxylin/eosin staining-based microscopy. The class given is organism-based. On the set-up: dose 2.5 mg/kg, route intravenous. As to conditions: in vivo. Put shortly: as §2

Series [12] has as its system Mus musculus. In words: Toxicity in athymic nude mouse xenografted with human NCI-H1435 cells expressing CES2 gene assessed as inflammatory cell infiltration in ileum administered with six iv injection of 2.5 mg/kg by hematoxylin/eosin staining-based microscopy. On the set-up: dose 2.5 mg/kg, route intravenous. The class given is organism-based. To be noted: in vivo. Put shortly: as §3

The subject of series [13] is Mus musculus. In words: Toxicity in athymic nude mouse xenografted with human NCI-H1435 cells expressing CES2 gene assessed as myofibril disorganization and vacuolization of heart tissue administered with six iv injection of 2.5 mg/kg by hematoxylin/eosin staining-based microscopy. The class given is organism-based. On the set-up: dose 2.5 mg/kg, route intravenous. To be noted: in vivo. Put shortly:
as §2

Series [14] deals with Mus musculus. In words: Toxicity in athymic nude mouse xenografted with human NCI-H1435 cells expressing CES2 gene assessed as vacuolar damage in ileum administered with six iv injection of 2.5 mg/kg by hematoxylin/eosin staining-based microscopy. The class given is organism-based. On the set-up: dose 2.5 mg/kg, route intravenous. As to conditions: in vivo. Put shortly: as §3

Series [15] concerns NCI-H1435. The series is described as follows: Antitumor activity against human NCI-H1435 cells expressing CES2 gene xenografted in athymic nude mouse assessed as reduction in tumor size at 2.5 mg/kg, iv administered on day 7, 14 and 21 after tumor implantation. Further details: dose 2.5 mg/kg. The class given is functional, organism-based. Put shortly: as §1
Series [16] deals with NCI-H1435. In words: Antitumor activity against human NCI-H1435 cells expressing CES2 gene xenografted in pentyl PABC-doxazolidine-pretreated athymic nude mouse assessed as inhibition of tumor growth at 2.5 mg/kg, iv administered on day 56 after tumor implantation. The class given is functional, organism-based. On the set-up: dose 2.5 mg/kg. The essentials: as §1
The subject of series [17] is NCI-H1435. The series is described as follows: Antitumor activity against human NCI-H1435 cells expressing CES2 gene xenografted in athymic nude mouse assessed as slowing of tumor growth at 2.5 mg/kg, iv administered as three weekly infusion from day 21 to 56 after tumor implantation. The class given is functional, organism-based. On the set-up: dose 2.5 mg/kg. The essentials:
as §1

Series [18] concerns Mus musculus. The series is described as follows: Toxicity in athymic nude mouse xenografted with human NCI-H1435 cells expressing CES2 gene at 3 to 4 mg/kg, iv administered on day 7, 14 and 21 after tumor implantation. Further details: dose 3-4 mg/kg, route intravenous. The class given is organism-based. To be noted: in vivo.
Series [19] is described as follows: Toxicity in NOD/SCID mouse xenografted with human HepG2 cells expressing CES2 gene assessed as mortality rate at 3 mg/kg, iv administered on day 7, 14 and 21 after tumor implantation. The class given is organism-based. Further details: dose 3 mg/kg, route intravenous. To be noted: in vivo, read-out: Activity. The essentials:
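Female NOD/SCID mice, 4–6 weeks old, 10 per group. About 1.5 × 10⁷ N-Hep G2 cells were injected s.c. into the left flank. Tail-vein i.v. dosing (mg/kg Dox-equivalent weight) was given on days 7, 14 and 21. Vehicle was 5% DMSO/95% D5W, and controls received vehicle only. Body weight was measured weekly over the first 5 weeks. Survival was followed to study end.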

SMILES strings stand for the structures. Activity calls are given as the source filed them. No cut-off for these calls is given here.

Regarding `COc1cccc2c1C(=O)c1c(O)c3c(c(O)c1C2=O)C[C@@](O)(C(=O)CO)C[C@@H]3O[C@H]1C[C@H](N)[C@H](O)[C@H](C)O1` [DOXORUBICIN], the inhibition entry with NCI-H1435 [1], with NCI-H1435 [9] and in the series with NCI-H1435 [16] was “inactive” in each case. For the same compound, the Activity entry with Mus musculus [2] is recorded as “Non-toxic”; with Mus musculus [3] it was “Toxic”; in the series on Mus musculus [4] it was “Toxic”; in the series with Mus musculus [5], “Non-toxic”; with Mus musculus [6], “Non-toxic”; in the series with Mus musculus [8] it was “Toxic”. Further, the Activity entry in the series on Mus musculus [10] is “Non-toxic”; with Mus musculus [11], “Toxic”; in the series with Mus musculus [12] it was “Non-toxic”; in the series on Mus musculus [13] it was “Toxic”; in the series with Mus musculus [14] it was “Non-toxic”; in the series on Mus musculus [18] it was “Non-toxic”. The inhibition entry in the series with HepG2 and in the series with NCI-H1435 [7] was “Active” throughout. Besides, the outcome with NCI-H1435 [15] and with NCI-H1435 [17] was Active. Moreover, in series [19], the mortality came out at 70%.
As for `COc1cccc2c1C(=O)c1c(O)c3c(c(O)c1C2=O)C[C@@](O)(C(=O)CO)C[C@@H]3O[C@H]1C[C@@H]2NCO[C@@H]2[C@H](C)O1` [DOXAZOLIDINE], in the series on Mus musculus [4], the Activity result was “Toxic”.

The values are drawn from ChEMBL document CHEMBL1153806, “Preclinical efficacy of a carboxylesterase 2-activated prodrug of doxazolidine” (J Med Chem, 2009).
